Bioassay records: PubChem, Broad Institute
T cruzi growth-1 – T. cruzi proliferation inhibition. T. cruzi beta-gal in NIH3T3, GalScreen luminescence, 90 h. inhibition, % at 8.34 µM. 5.9% of 77,000 active. AID 624255;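 active = mean inhibition above about 93%, with at least 55% of replicates each passing it, limit read from the data, passing the limit was not always enough; inconclusive = only one of those two conditions holds; inactive = neither condition holds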
IDH1 R132H inh – blocks human IDH1 R132H reductase activity | O75874 | diaphorase/resazurin fluorescence, 60 min | inhibition, % at 10 µM | 0.18% of 70,000 active; in the data active = inhibition above about 34%; inconclusive = no clear call, values can overlap the other calls; inactive = below about 11%
Target sequence (O75874 whole entry R132H): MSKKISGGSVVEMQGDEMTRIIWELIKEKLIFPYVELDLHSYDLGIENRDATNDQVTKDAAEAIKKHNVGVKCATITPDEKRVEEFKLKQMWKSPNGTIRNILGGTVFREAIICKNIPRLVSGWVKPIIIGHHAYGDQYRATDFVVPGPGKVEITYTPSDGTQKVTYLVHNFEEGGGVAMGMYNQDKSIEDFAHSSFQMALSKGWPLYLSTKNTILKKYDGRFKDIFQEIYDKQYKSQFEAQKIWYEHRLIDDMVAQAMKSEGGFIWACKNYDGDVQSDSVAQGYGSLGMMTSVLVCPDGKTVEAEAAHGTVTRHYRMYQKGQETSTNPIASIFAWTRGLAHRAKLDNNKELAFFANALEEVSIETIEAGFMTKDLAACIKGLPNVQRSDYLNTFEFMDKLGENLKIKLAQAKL
GASC1 inh – blocks human GASC-1 (KDM4C) demethylase activity. Q9H3R0. GST-KDM4C 2-372, H3K9me3 peptide, LANCE TR-FRET. inhibition, % at 12.5 µM. 0.15% of 96,000 active;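 active = mean replicate inhibition above about 25%, with at least 55% of replicates also reaching it, limit read from the data, passing the limit was not always enough; inconclusive = only one of those two conditions met; inactive = neither condition met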
Target sequence (Q9H3R0 2-372 limits assumed): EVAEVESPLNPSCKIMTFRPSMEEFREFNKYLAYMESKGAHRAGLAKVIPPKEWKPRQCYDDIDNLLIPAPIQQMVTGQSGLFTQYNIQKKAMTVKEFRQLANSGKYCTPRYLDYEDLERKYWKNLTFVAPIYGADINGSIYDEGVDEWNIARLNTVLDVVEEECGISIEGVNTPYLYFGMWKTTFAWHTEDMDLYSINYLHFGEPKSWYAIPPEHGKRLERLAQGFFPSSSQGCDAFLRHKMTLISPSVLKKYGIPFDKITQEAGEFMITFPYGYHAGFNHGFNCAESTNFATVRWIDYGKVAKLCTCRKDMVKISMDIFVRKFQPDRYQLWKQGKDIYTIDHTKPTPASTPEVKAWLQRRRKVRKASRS
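System: N-terminal GST-fused human GASC-1 (KDM4C) fragment, residues 2-372 / Amount: 10 nM GST-KDM4C in enzyme reaction / Also added: H3K9me3 peptide with Fe(II)/2OG / Times: 30 min demethylation and 1 h detection at room temperature / Signal: LANCE TR-FRET / Read-out basis: Fall in 671/618 emission ratio as inhibition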
T cruzi growth-2 – Trypanosoma cruzi proliferation inhibition. 72% of 5,600 active. T. cruzi beta-gal in NIH3T3, GalScreen luminescence, 90 h. inhibition, % at 8.35 µM. shares compounds with T cruzi growth-1;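 active = mean replicate inhibition above about 95% and at least 55% of replicates individually reaching it, limit read from the data; inconclusive = only one of the two criteria is met; inactive = neither criterion is met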
T cruzi growth-3 – blocks T. cruzi growth in NIH3T3 host cells; shares compounds with T cruzi growth-1; T. cruzi beta-gal in NIH3T3, GalScreen luminescence, 90 h; inhibition, % at 2.09 µM; 21% of 5,600 active; AID 651740;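 active = mean inhibition above about 95%, with at least 55% of replicates also reaching it, limit read from the data; inconclusive = meets just one of the two conditions; inactive = meets neither condition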
3T3 cytotox – kills mouse NIH/3T3 fibroblasts | NIH/3T3 viability, CellTiter-Glo ATP luminescence, 90 h | 14% of 5,600 active | cytotoxicity (signal decrease), % at 8.35 µM | shares compounds with T cruzi growth-1;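 active = mean signal decrease across replicates above about 35% based on untreated-well scatter, with enough replicates individually passing, limit read from the data; inconclusive = no rule stated though some were filed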
NIH3T3 tox 2 – cytotoxicity in mouse NIH/3T3 fibroblasts; shares compounds with T cruzi growth-1; NIH/3T3 viability, CellTiter-Glo ATP luminescence, 90 h; inhibition, % at 24.9 µM; 56% of 5,600 active; AID 651744;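 active = mean loss of cell viability signal at or above a set limit, and enough replicates individually reaching it; inconclusive = meets only the mean limit or only the replicate share; inactive = meets neither condition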
Of the large screens only hits and unclear results are named; the others gave an inactive call (follow-up assays come after a bar, where shown). Shown is part of a subset that was picked to be rich in hits.

C[C@H]1CN([C@@H](C)CO)C(=O)CCCn2cc(nn2)CO[C@@H]1CN(C)C(=O)Nc1ccc(C(F)(F)F)cc1	none
C[C@@H]1CN([C@@H](C)CO)C(=O)c2cc(C#C[C@@H](C)O)cnc2O[C@H]1CN(C)CC1CCCC1	none
Cc1ccc(S(=O)(=O)Nc2ccc3c(c2)C(=O)N([C@H](C)CO)C[C@H](C)[C@@H](CN(C)C(=O)Nc2ccc(C(F)(F)F)cc2)OCCCC[C@@H](C)O3)cc1	T cruzi growth-1 101 | T cruzi growth-2 105 | T cruzi growth-3 inactive | 3T3 cytotox inactive | NIH3T3 tox 2 inactive
N#C[C@@H]1[C@H](c2ccc(C#CC3CCCC3)cc2)[C@H](CO)N1C(=O)Nc1ccc(F)cc1	none (no result: IDH1 R132H inh)
C[C@@H]1CN([C@H](C)CO)C(=O)c2cc(NC(=O)Nc3ccccc3)ccc2O[C@@H](C)CCCCO[C@H]1CN(C)Cc1ccc2c(c1)OCO2	none (no result: IDH1 R132H inh)
CCCCC[C@H](O)CC(=O)CCc1ccc(O)c(OC)c1	none (no result: T cruzi growth-1, GASC1 inh)
C[C@@H]1CN([C@@H](C)CO)S(=O)(=O)c2ccc(C#CCN(C)C)cc2O[C@H]1CN(C)Cc1ccc(F)cc1	T cruzi growth-1 113.3 | T cruzi growth-2 inconclusive | T cruzi growth-3 inactive | 3T3 cytotox 51.1 | NIH3T3 tox 2 103.2
C[C@@H]1CCCCO[C@@H](CN(C)C(=O)Nc2cccc3ccccc23)[C@@H](C)CN([C@@H](C)CO)C(=O)c2cc(NC(=O)C3CCCCC3)ccc2O1	T cruzi growth-1 inconclusive (no result: IDH1 R132H inh) | T cruzi growth-2 110 | T cruzi growth-3 inactive | 3T3 cytotox inactive | NIH3T3 tox 2 inactive
COCc1cn(CC[C@@H]2CC[C@H](NC(=O)Nc3ccccc3)[C@H](CO)O2)nn1	none
C[C@@H]1CCCCO[C@H](CN(C)C(=O)Nc2ccccc2)[C@@H](C)CN([C@H](C)CO)C(=O)c2cc(NC(=O)Nc3cccc4ccccc34)ccc2O1	none (no result: IDH1 R132H inh)
C[C@@H]1CCCCO[C@@H](CN(C)Cc2ccc3c(c2)OCO3)[C@@H](C)CN([C@@H](C)CO)C(=O)c2cc(NC(=O)Nc3ccc(F)cc3)ccc2O1	T cruzi growth-1 98 | T cruzi growth-2 110 | T cruzi growth-3 inactive | 3T3 cytotox inactive | NIH3T3 tox 2 inactive
C[C@@H]1CCCCO[C@@H](CN(C)Cc2ccc(C(=O)O)cc2)[C@@H](C)CN([C@H](C)CO)C(=O)c2cc(N(C)C)ccc2O1	none (no result: IDH1 R132H inh)
C[C@@H]1CN([C@@H](C)CO)C(=O)c2cc(NC(=O)Nc3ccccc3)ccc2O[C@@H](C)CCCCO[C@@H]1CN(C)Cc1ccc2c(c1)OCO2	T cruzi growth-1 97 (no result: IDH1 R132H inh) | T cruzi growth-2 101 | T cruzi growth-3 inactive | 3T3 cytotox 42 | NIH3T3 tox 2 34
Cc1cc(C(=O)Nc2ccc3c(c2)C(=O)N(C)[C@H]2CC[C@H](CC(=O)NCc4ccc(-c5ccccc5)cc4)O[C@@H]2CO3)no1	none (no result: IDH1 R132H inh)
C/C=C/c1ccc([C@H]2[C@H]3CN(S(=O)(=O)c4cccs4)CCCCN3[C@H]2CO)cc1	T cruzi growth-1 106 (no result: IDH1 R132H inh) | T cruzi growth-2 106 | T cruzi growth-3 inactive | 3T3 cytotox inactive | NIH3T3 tox 2 61
C[C@@H]1CN([C@H](C)CO)C(=O)c2cc(NS(=O)(=O)c3cn(C)cn3)ccc2O[C@H]1CN(C)C	none (no result: IDH1 R132H inh)
C[C@H](CO)N1C[C@H](C)[C@@H](CN(C)Cc2ccc(Cl)c(Cl)c2)Oc2c(NC(=O)Nc3ccc4c(c3)OCO4)cccc2C1=O	none
CCCC(=O)Nc1ccc2c(c1)C(=O)N(C)[C@@H]1CC[C@@H](CC(=O)NCCN3CCCCC3)O[C@@H]1CO2	none (no result: IDH1 R132H inh)
O=C(C[C@@H]1CC[C@@H]2[C@H](COC[C@@H](O)CN2Cc2ccc3c(c2)OCO3)O1)N1CCOCC1	none (no result: IDH1 R132H inh)
CC(C)NC(=O)N(C)C[C@H]1OCCCC[C@H](C)Oc2ccc(NC(=O)Nc3ccc(C(F)(F)F)cc3)cc2C(=O)N([C@@H](C)CO)C[C@H]1C	none
Cc1ccccc1-c1ccc([C@H]2[C@@H](CO)N3CCCCN(C(=O)NC4CCCC4)C[C@@H]23)cc1	T cruzi growth-1 106 (no result: IDH1 R132H inh) | T cruzi growth-2 108 | T cruzi growth-3 inactive | 3T3 cytotox inactive | NIH3T3 tox 2 81
Cc1noc(C)c1S(=O)(=O)Nc1ccc2c(c1)C(=O)N([C@@H](C)CO)C[C@H](C)[C@@H](CN(C)S(=O)(=O)c1cccs1)OCCCC[C@H](C)O2	none (no result: IDH1 R132H inh)
CCOC(=O)c1c(C)oc2ccc(OCc3cc(C(=O)OC)oc3C)cc12	none (no result: T cruzi growth-1, GASC1 inh)
C[C@@H]1CCCCO[C@H](CN(C)Cc2ccccc2)[C@H](C)CN([C@@H](C)CO)C(=O)c2cc(NC(=O)c3ccccc3)ccc2O1	none (no result: IDH1 R132H inh)
CCOC(=O)c1ccc(NC(=O)CC2Nc3cccc4cccc(c34)NC2=O)cc1 (centres undefined)	none (no result: T cruzi growth-1, GASC1 inh)
C[C@@H]1CN([C@@H](C)CO)S(=O)(=O)c2ccc(C#CC(C)(C)O)cc2O[C@H]1CN(C)C(=O)C1CC1	T cruzi growth-1 102 (no result: IDH1 R132H inh) | T cruzi growth-2 inactive | T cruzi growth-3 inactive | 3T3 cytotox inactive | NIH3T3 tox 2 47
CN(C)c1ccc2c(c1)[C@H]1C[C@@H](CC(=O)NCc3ccc(Oc4ccccc4)cc3)O[C@H](CO)[C@H]1O2	none (no result: T cruzi growth-1, IDH1 R132H inh)
COc1cccc(C#Cc2cnc3c(c2)C(=O)N([C@@H](C)CO)C[C@@H](C)[C@H](CN(C)C(=O)C2CCCCC2)O3)c1	T cruzi growth-1 85.4 | T cruzi growth-2 100.0 | T cruzi growth-3 inactive | 3T3 cytotox inactive | NIH3T3 tox 2 100.5
CC(C)NC(=O)N1CCCCN2[C@H](CO)[C@@H](c3ccc(C#C[C@H](C)O)cc3)[C@@H]2C1	T cruzi growth-1 106 (no result: IDH1 R132H inh) | T cruzi growth-2 inactive | T cruzi growth-3 inactive | 3T3 cytotox inactive | NIH3T3 tox 2 inactive
CO[C@@H]1CN(C)C(=O)c2cc(NC(=O)C3CCCC3)ccc2OC[C@@H](C)NC[C@H]1C	none
CCC(=O)N(C)C[C@@H]1Oc2cc(C#CCC3CCCC3)ccc2S(=O)(=O)N([C@@H](C)CO)C[C@@H]1C	T cruzi growth-1 97 | T cruzi growth-2 inconclusive | T cruzi growth-3 inactive | 3T3 cytotox inactive | NIH3T3 tox 2 104
CO[C@H]1CN(C)C(=O)c2cc(NS(=O)(=O)c3cn(C)cn3)ccc2OC[C@@H](C)NC[C@@H]1C	none
C[C@@H]1CN([C@H](C)CO)C(=O)Cc2cc(NC(=O)Cc3cn(C)c4ccccc34)ccc2O[C@H]1CN(C)Cc1ccc(-c2ccccc2)cc1	none
COc1ccccc1-c1cnc2c(c1)C(=O)N([C@H](C)CO)C[C@H](C)[C@H](CN(C)C(C)=O)O2	T cruzi growth-1 inconclusive | T cruzi growth-2 inactive | T cruzi growth-3 inactive | 3T3 cytotox inactive | NIH3T3 tox 2 inactive
C[C@H](CO)N1C[C@H](C)[C@@H](CN(C)Cc2ccc3c(c2)OCO3)OCCCC[C@H](C)Oc2ccc(NC(=O)Nc3ccc4c(c3)OCO4)cc2C1=O	none (no result: IDH1 R132H inh)
C[C@@H]1CN([C@@H](C)CO)C(=O)c2cccc(NC(=O)Nc3ccc(C(F)(F)F)cc3)c2O[C@@H]1CN(C)Cc1ccc2c(c1)OCO2	T cruzi growth-1 inconclusive | T cruzi growth-2 105 | T cruzi growth-3 inactive | 3T3 cytotox inactive | NIH3T3 tox 2 104
COc1ccc(-c2cnc3c(c2)C(=O)N([C@H](C)CO)C[C@H](C)[C@H](CN(C)C(=O)Cc2ccncc2)O3)cc1	none
C[C@H]1CN([C@@H](C)CO)S(=O)(=O)c2ccc(C#Cc3ccncc3)cc2O[C@@H]1CN(C)C(=O)C1CC1	none (no result: IDH1 R132H inh)
